According to publication PMC5148670 (Journal of medicinal chemistry, 2016):
Changes are numbered by the printed parent chain. Like-named read-outs stand apart in the source and are kept apart here.

Key:
[1] = target: PRC2 (Homo sapiens, UniProt Q15910); assay: Mass spectrometry of covalent labeling, PRC2; type: binding
[2] = target: T1, SMYD3 (Homo sapiens, UniProt Q9H7B4); assay: Mass spectrometry of covalent labeling, SMYD3; type: binding
T1 sequence (Q9H7B4 1-428): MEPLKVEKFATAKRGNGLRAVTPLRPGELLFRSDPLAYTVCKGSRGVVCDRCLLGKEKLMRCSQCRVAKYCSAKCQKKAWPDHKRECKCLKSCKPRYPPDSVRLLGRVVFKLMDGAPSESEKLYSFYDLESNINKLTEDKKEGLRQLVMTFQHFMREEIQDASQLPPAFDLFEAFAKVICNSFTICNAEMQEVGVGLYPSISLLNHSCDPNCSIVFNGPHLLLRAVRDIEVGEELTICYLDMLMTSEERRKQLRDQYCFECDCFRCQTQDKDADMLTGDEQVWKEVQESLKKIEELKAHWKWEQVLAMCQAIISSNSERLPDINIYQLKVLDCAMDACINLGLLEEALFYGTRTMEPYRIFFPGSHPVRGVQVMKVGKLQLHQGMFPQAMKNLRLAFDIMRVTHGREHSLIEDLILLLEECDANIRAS

[3] = target: T2, SETD8 (Homo sapiens, UniProt Q9NQR1); assay: Mass spectrometry of covalent modification, wild-type SETD8; type: binding; conditions: for covalent adduct formation by MS: purified SETD8 with full SET domain, 3 hours incubation
T2 sequence (Q9NQR1 232-393): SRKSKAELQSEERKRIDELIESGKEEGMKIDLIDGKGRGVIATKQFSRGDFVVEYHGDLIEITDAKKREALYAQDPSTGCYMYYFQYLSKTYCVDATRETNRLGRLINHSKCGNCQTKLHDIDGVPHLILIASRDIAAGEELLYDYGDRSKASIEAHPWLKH
Procedure, shortened: (§1)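 Catalytic domain of SETD8 (wild type, C311S or C343S; the C311S protein carried a His tag) at 7 μM was incubated with 20–200 μM test compound in water for over 3 h. Samples were analysed by electrospray LC/MS time-of-flight to detect covalent adducts. Masses of each protein without compound were recorded as controls.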

[4] = test system: H4K20me mark in HeLa cells; assay: H4K20me mark in HeLa cells; type: cell-based; conditions: up to 10μM
[5] = target: T2, SETD8; assay: Residual enzymatic activity of the purified 3-SETD8 adduct; type: biochemical; conditions: purified monomer and dimer of 3-SETD8 adduct
Procedure, shortened: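 SETD8 was incubated with the covalent test compound until adduct formation was complete by MS. The adduct was purified by gel filtration, giving monomer and dimer forms that interconvert. Each form was then tested in the enzymatic assay and compared with wild-type SETD8.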

[6] = target: T2, SETD8; assay: SETD8 scintillation proximity assay; type: biochemical
[7] = target: T3, C311S mutant of SETD8 (Homo sapiens, UniProt Q9NQR1, C311S); assay: Mass spectrometry of covalent modification, SETD8 C311S mutant; type: binding
T3 sequence (Q9NQR1 232-393 C311S): T2 sequence (Q9NQR1 232-393) with C80S
Procedure, shortened: as §1

[8] = target: SMYD2 (Homo sapiens, UniProt Q9NRG4); assay: Mass spectrometry of covalent labeling, SMYD2; type: binding
SMYD2, sequence (Q9NRG4 whole entry, species assumed): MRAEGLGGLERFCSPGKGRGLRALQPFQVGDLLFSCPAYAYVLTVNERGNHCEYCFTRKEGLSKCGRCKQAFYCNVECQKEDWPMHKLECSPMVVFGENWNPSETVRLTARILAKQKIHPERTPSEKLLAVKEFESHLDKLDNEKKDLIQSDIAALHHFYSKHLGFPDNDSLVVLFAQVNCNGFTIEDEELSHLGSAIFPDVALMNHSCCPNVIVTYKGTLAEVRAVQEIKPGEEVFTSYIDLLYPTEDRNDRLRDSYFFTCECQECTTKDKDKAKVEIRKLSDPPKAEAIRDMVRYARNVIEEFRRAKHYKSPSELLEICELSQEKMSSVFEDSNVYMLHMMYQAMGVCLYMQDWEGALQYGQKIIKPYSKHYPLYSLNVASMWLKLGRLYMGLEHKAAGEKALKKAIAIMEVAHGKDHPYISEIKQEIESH

[9] = test system: 28 other methyltransferases; assay: Methyltransferase selectivity assays; type: biochemical
[10] = target: T4, C343S mutant of SETD8 (Homo sapiens, UniProt Q9NQR1, C343S); assay: Mass spectrometry of covalent modification, SETD8 C343S mutant; type: binding
T4 sequence (Q9NQR1 232-393 C343S): T2 sequence (Q9NQR1 232-393) with C112S
Procedure, shortened: as §1

[11] = test system: SETD8; conditions: cited from earlier work

PRC2, sequence (Q15910 whole entry): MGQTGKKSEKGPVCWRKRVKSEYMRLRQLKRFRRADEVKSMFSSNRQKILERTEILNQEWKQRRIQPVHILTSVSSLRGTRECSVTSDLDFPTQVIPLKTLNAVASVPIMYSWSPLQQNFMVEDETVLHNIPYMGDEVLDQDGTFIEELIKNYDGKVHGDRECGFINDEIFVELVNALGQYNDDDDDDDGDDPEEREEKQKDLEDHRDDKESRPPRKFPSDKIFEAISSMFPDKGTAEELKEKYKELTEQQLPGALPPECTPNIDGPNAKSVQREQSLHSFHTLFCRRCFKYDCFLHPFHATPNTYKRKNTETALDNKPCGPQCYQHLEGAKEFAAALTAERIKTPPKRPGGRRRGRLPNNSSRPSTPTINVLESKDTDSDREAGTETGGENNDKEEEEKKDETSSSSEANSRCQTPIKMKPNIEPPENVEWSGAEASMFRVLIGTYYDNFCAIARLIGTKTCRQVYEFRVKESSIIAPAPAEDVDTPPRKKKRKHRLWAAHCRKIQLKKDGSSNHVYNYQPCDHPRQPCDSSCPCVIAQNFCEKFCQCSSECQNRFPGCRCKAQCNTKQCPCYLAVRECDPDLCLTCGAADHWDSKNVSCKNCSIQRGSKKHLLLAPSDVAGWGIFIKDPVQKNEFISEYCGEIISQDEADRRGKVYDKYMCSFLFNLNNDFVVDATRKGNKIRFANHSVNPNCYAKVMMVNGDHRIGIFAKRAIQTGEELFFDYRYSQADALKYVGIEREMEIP
PRC2, sequence (O75530 whole entry partner): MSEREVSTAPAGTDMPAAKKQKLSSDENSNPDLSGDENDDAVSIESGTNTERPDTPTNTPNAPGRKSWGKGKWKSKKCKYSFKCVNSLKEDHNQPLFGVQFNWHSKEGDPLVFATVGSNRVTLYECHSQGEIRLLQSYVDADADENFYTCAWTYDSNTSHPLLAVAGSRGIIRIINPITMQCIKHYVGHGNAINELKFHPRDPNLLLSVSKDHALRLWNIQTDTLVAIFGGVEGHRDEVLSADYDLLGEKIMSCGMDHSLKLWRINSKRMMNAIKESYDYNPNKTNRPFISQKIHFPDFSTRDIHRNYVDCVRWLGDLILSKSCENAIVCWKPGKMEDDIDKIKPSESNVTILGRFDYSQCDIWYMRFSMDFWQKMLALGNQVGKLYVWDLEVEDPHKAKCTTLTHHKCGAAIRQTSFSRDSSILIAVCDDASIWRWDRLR
PRC2, sequence (Q15022 whole entry partner): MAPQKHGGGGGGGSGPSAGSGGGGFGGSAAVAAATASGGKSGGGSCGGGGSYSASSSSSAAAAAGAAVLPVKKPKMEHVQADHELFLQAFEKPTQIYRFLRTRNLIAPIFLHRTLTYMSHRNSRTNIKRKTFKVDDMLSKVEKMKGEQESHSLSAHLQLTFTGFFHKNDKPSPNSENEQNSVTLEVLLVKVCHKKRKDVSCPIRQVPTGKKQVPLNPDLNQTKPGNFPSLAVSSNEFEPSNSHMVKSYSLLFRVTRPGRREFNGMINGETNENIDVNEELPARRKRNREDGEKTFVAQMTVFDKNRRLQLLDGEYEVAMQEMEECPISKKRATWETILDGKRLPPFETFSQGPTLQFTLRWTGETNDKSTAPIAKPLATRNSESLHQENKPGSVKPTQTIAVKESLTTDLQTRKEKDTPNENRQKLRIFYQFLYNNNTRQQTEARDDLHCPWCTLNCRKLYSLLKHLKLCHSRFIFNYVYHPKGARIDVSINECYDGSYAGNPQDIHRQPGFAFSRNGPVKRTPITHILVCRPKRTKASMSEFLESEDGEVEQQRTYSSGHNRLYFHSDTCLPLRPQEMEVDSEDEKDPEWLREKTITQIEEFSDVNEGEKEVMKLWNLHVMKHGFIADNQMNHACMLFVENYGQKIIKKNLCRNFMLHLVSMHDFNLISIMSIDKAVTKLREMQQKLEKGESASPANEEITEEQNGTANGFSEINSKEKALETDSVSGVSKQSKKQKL

Molecule	labeling by MS analysis [1]	labeling by MS analysis [2]	covalent modification of SETD8 in presence of glutathione ([3]; 5 mM glutathione (GSH))	covalent adduct formation by MS [3]	reduction in the H4K20me mark [4]	enzymatic activity retained by adduct relative to wild-type SETD8 [5]	Hillslope ([6]; incubation with SETD8 for 1 or 5 hours, both incubation times)	covalent adduct formation by MS [7]	labeling by MS analysis [8]	selectivity for SETD8 over other methyltransferases [9]	selectivity for SETD8 over other methyltransferases ([9]; listed as MS453)	covalent adduct formation by MS [10]	activity in the SETD8 biochemical assay [6]	mechanism of action [11]	IC50 ([11]; read-out: potency in vitro) [µM]
C=CC(=O)NCCCNc1nc(N2CCCC2)nc2cc(OC)c(OC)cc12 [compound 3, N-(3-((6,7-Dimethoxy-2-(pyrrolidin-1-yl)quinazolin-4-yl)amino)propyl)acrylamide]	no labeling	no labeling	not affected	efficiently forms a single-modified covalent adduct	did not observe significant reduction	about 10%	1.2	did not form an adduct	no labeling	selective for SETD8 over 30 other methyltransferases	selective for SETD8 against 28 other methyltransferases	formed a single-modified adduct			
C=CC(=O)NCCCN(C)c1nc(N2CCCC2)nc2cc(OC)c(OC)cc12 [compound 4, N-(3-((6,7-Dimethoxy-2-(pyrrolidin-1-yl)quinazolin-4-yl)(methyl)amino)propyl)acrylamide]				did not covalently modify SETD8									inactive		
nauhoic acid A														SAM-competitive	6.5
